Measurements of several laboratories.
Each line is one published result; the experiments were not run side by side.
Effect on: enzyme activity
Mode: inhibitor
PFF0160c: Dihydroorotate dehydrogenase (quinone), mitochondrial (PFF0160c, Plasmodium falciparum, UniProt Q08210)
PFF0160c E182D: Dihydroorotate dehydrogenase (quinone), mitochondrial (PFF0160c, Plasmodium falciparum, UniProt Q08210, E182D)

| Compound | target | test | IC50 |
| --- | --- | --- | --- |
| COC(=O)C1=CNC=C(C(=O)OC)C1c1ccc(Cl)c([N+](=O)[O-])c1 | PFF0160c | absorbance | 716 nM |
| Cc1nc(Nc2ccc(S(F)(F)(F)(F)F)cc2)c2c(CO)noc2n1 | PFF0160c | absorbance | 2800 nM |
| Cc1cc(C(C)NC(=O)c2[nH]cc(-c3c[nH]c4cc(C(F)(F)F)ccc34)c2C)no1 (stereo not shown) | PFF0160c | absorbance | > 100000 nM |
| CCCOc1ccccc1-c1nc2sc3c(c2c(=O)[nH]1)CCN(C)C3 | PFF0160c E182D | absorbance | 911 nM |
| Cc1nc(Nc2ccc(C(F)(F)F)cc2)c2c(C(F)(F)F)noc2n1 | PFF0160c | absorbance | 33 nM |
| Cc1cc(Nc2ccc(Cl)cc2)n2ncnc2n1 | PFF0160c | – | 1600 nM |
| Cc1[nH]c(C(=O)NC(C)c2cnn(C)c2)c(C)c1Cc1ccc(C(F)(F)F)nc1 (stereo not shown) | PFF0160c | absorbance | > 30000 nM |
| Cc1nc(NC2Cc3cc(F)c(F)cc3C2)c2c(C)noc2n1 | PFF0160c | absorbance | 48 nM |
| Cc1c(Cc2ccc(C(F)(F)F)nc2)c[nH]c1C(=O)N[C@@H](C)CO | PFF0160c | absorbance | 2700 nM |
| CCN(CC)CC#Cc1ccc2[nH]c(C)c(Cl)c(=O)c2c1 | PFF0160c E182D | absorbance | > 10000 nM |
